Experiment [1] relates to Rattus norvegicus. Description: In vivo inhibition of sorbitol accumulation in sciatic nerves from streptozotocin-diabetic rats dosed at 3*25 mg/kg over 27h. Format: functional, Sciatic nerve.
Experiment [2] has as its system Rattus norvegicus. Description: In vivo inhibition of sorbitol accumulation in sciatic nerves from streptozotocin-diabetic rats dosed at 1*25 mg/kg over 5 days. Format: functional, Sciatic nerve.
Experiment [3] concerns Rattus norvegicus. As to the kind of experiment: Plasma concentration at 3h after the last dose of 25 mg/kg for 5 days. Format: functional.
The test system of experiment [4] is Rattus norvegicus. Description: Inhibition of sorbitol accumulation in sciatic nerves from streptozotocin-diabetic rats dosed at 3*10 mg/kg over 27h. The experiment is classed as functional, Sciatic nerve. An outline of the steps: (§1)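 Male Sprague-Dawley rats (180–220 g, 42–54 days) made diabetic with streptozotocin 85 mg/kg at 0 h. Oral gavage at 4, 7 and 24 h, dose quoted per time point. Sciatic nerve sorbitol measured with sorbitol dehydrogenase/NAD in pH 9.4 glycine. Mean (±SEM) percent inhibition against untreated diabetic controls, Student's t test on absolute sorbitol.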

For experiment [5], the system named is Rattus norvegicus. Description: Effective dose was tested against the inhibition of sorbitol accumulation in sciatic nerves from streptozotocin-diabetic rats dosed at 3*25 mg/kg over 27h. The experiment is classed as functional. The conditions noted are these: Sciatic nerve.
Experiment [6] addresses T1, Aldo-keto reductase family 1 member B1 (Homo sapiens, UniProt P15121). Description: Compound was tested in vitro for its inhibitory activity against human placental aldose reductase.
For experiment [7], the system named is Rattus norvegicus. As to the kind of experiment: Nerve concentration at 3h after the last dose of 25 mg/kg for 5 days. The experiment is classed as functional.
Experiment [8] deals with T1, Aldo-keto reductase family 1 member B1. As to the kind of experiment: Inhibitory activity against human placental aldose reductase.
Experiment [9] has as its system Rattus norvegicus. Description: In vivo inhibition of sorbitol accumulation in sciatic nerves from streptozotocin-diabetic rats given one dose per day over 5 days at a dose of 25 mg/kg.
Experiment [10] relates to Rattus norvegicus. Description: In vivo inhibition of sorbitol accumulation in sciatic nerves from streptozotocin-diabetic rats dosed over 5 days. at a dose of 10 mg/kg. As to conditions: Sciatic nerve, 120 h. Format: functional.
Experiment [11] relates to Rattus norvegicus. As to the kind of experiment: In vivo inhibition of sorbitol accumulation in sciatic nerves from streptozotocin-diabetic rats dosed over 5 days. at a dose of 5 mg/kg. The conditions noted are these: Sciatic nerve, 120 h. The experiment is classed as functional. An outline of the steps:
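Rats made diabetic with iv streptozotocin 85 mg/kg. From day 7, oral gavage once daily for 5 days. Animals killed 3 h after the last dose. Sorbitol in neutralized perchloric acid extracts of 25-mg sciatic nerve portions measured with sheep liver sorbitol dehydrogenase and NAD in pH 9.4 glycine. Percent inhibition against diabetic controls.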

Experiment [12] deals with Rattus norvegicus. Description: In vivo inhibition of sorbitol accumulation in sciatic nerves from streptozotocin-diabetic rats dosed over 5 days. at a dose of 2.5 mg/kg. Format: functional. As to conditions: Sciatic nerve, 120 h.
Experiment [13] has as its system Rattus norvegicus. Description: In vivo inhibition of sorbitol accumulation in sciatic nerves from streptozotocin-diabetic rats given three doses over 27 h. at a dose of 2.5 mg/kg. The conditions noted are these: Sciatic nerve. The experiment is classed as functional. An outline of the steps:
as §1

For experiment [14], the system named is Rattus norvegicus. As to the kind of experiment: In vivo inhibition of sorbitol accumulation in sciatic nerves from streptozotocin-diabetic rats dosed over 27 h. at a dose of 10 mg/kg. The conditions noted are these: Sciatic nerve. The experiment is classed as functional.
The subject of experiment [15] is Rattus norvegicus. As to the kind of experiment: In vivo inhibition of sorbitol accumulation in sciatic nerves from streptozotocin-diabetic rats dosed over 27 h. at a dose of 5 mg/kg. Format: functional. As to conditions: Sciatic nerve.
Experiment [16] deals with Rattus norvegicus. As to the kind of experiment: In vivo inhibition of sorbitol accumulation in sciatic nerves from streptozotocin-diabetic rats dosed over 27 h. at a dose of 25 mg/kg. The experiment is classed as functional. As to conditions: Sciatic nerve.
In experiment [17] the test system is Rattus norvegicus. Description: Inhibition of sorbitol accumulation in sciatic nerves from streptozotocin-diabetic rats dosed at 3*100 mg/kg over 27h. The experiment is classed as functional, Sciatic nerve. An outline of the steps: as §1
Experiment [18] concerns the target T1, Aldo-keto reductase family 1 member B1. As to the kind of experiment: (§2) ARI(aldose reductase inhibitor) enantiospecificity against human placental aldose reductase. An outline of the steps:
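Partially purified human placental enzyme (buffer homogenate, 33000g spin, pooled peak fractions, frozen). Rate of NADPH oxidation read at 340 nm, 25 °C, 12 min, in 50 mM phosphate pH 7.1 with 0.4 M NH4SO4, 0.067 mM NADPH, 1.0 mM dl-glyceraldehyde; enzyme at 4 milliunits. Molar IC50 ± SD over n experiments, from log-linear fit with common slope.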

For experiment [19], the system named is Rattus norvegicus. As to the kind of experiment: Inhibition of sorbitol accumulation in sciatic nerves from streptozotocin-diabetic rats dosed at 3*25 mg/kg over 27h. The experiment is classed as functional, Sciatic nerve.
The subject of experiment [20] is Rattus norvegicus. As to the kind of experiment: In vivo inhibition of sorbitol accumulation in sciatic nerves from streptozotocin-diabetic rats dosed over 5 days. at a dose of 25 mg/kg. The experiment is classed as functional. As to conditions: Sciatic nerve, 120 h.
The target of experiment [21] is T1, Aldo-keto reductase family 1 member B1. The description is as §2. This is another data set of the same source.
The species named for experiment [22] is Rattus norvegicus. As to the kind of experiment: animal or person. The conditions noted are these: Sciatic nerve, 27 h, read-out: Inhibition.
The species named for experiment [23] is Rattus norvegicus. Description: animal or person. The conditions noted are these: Sciatic nerve, 120 h, read-out: Inhibition.
Experiment [24] relates to Rattus norvegicus. Description: Inhibition of sorbitol accumulation in sciatic nerves from streptozotocin-diabetic rats dosed at 3*50 mg/kg over 27h. Format: functional, Sciatic nerve. An outline of the steps:
as §1

For orientation: Inhibition means the drop in the measured response relative to a control, in per cent. A word on the ED50: it is the dose that gives a 50% effect, or the effect in half of the subjects. For orientation: IC50 means the concentration that inhibits the measured activity by half. In the case of `C[C@@H]1C[C@@](O)(CC(=O)O)c2cc(Cl)c(F)cc2O1`, the Inhibition with Rattus norvegicus [1] is given as 29%; with Rattus norvegicus [2], -30%; in the experiment on Rattus norvegicus [4], 29%. Besides, the Tissue levels in the experiment with Rattus norvegicus [3] was found to be 13.4 µg/mL; in the experiment on Rattus norvegicus [7] it was 2.35 µg/mL. Moreover, in the experiment on Rattus norvegicus [5], the ED50 came to 19 mg/kg. The IC50 in experiment [6] amounted to 410 nM; in experiment [8], 390 nM.
`C[C@@H]1C[C@@](O)(CC(=O)O)c2cc(Cl)c(Cl)cc2O1` (stereo in doubt; 58): the Inhibition in the experiment with Rattus norvegicus [9] was determined as 78%. For the same molecule, the inhibition in vivo at 10 mg/kg was 68% in the experiment on Rattus norvegicus [10] and 70% in the experiment on Rattus norvegicus [14]. Besides, the inhibition in vivo at 5 mg/kg in the experiment on Rattus norvegicus [11] stood at 34%; with Rattus norvegicus [15], 60%. Besides, the inhibition in vivo at 2.5 mg/kg in the experiment with Rattus norvegicus [12] was determined as 31%; with Rattus norvegicus [13] it was 49%. The molecule also yielded an IC50 in experiment [8] of 50.9 nM. In the experiment on Rattus norvegicus [16], the inhibition in vivo at 25 mg/kg turned out to be 89%.
In the case of `O=C(O)C[C@]1(O)CCOc2ccc(F)cc21`, the Inhibition in the experiment with Rattus norvegicus [17] was found to be 61%. In addition, in the experiment on Rattus norvegicus [5], the ED50 was determined as 71.4 mg/kg. The same molecule registered an IC50 in experiment [8] of 600 nM.
`C[C@@H]1C[C@@](O)(CC(=O)O)c2cc(Cl)c(Cl)cc2O1` (stereo in doubt; 18): the Inhibition in the experiment on Rattus norvegicus [1] is 53%; in the experiment on Rattus norvegicus [2] it was 39%; with Rattus norvegicus [19], 91%. Besides, the figures for the Tissue levels in the experiment on Rattus norvegicus [3] and with Rattus norvegicus [7] were 19.7 µg/mL and 6.01 µg/mL, respectively. The same molecule came in with an ED50 in the experiment with Rattus norvegicus [5] of 8.06 mg/kg. Moreover, the IC50 is 156 nM in experiment [18], 140 nM in experiment [6] and 180 nM in experiment [8].
Regarding `C[C@@H]1C[C@@](O)(CC(=O)O)c2cc(F)c(Br)cc2O1`, the Inhibition stood at 73% in the experiment on Rattus norvegicus [1], 44% in the experiment on Rattus norvegicus [2] and 73% in the experiment on Rattus norvegicus [4]. Also, the Tissue levels is 8.8 µg/mL with Rattus norvegicus [3] and 1.31 µg/mL with Rattus norvegicus [7]. The ED50 in the experiment with Rattus norvegicus [5] came to 4.94 mg/kg. Besides, the IC50 in experiment [6] came out at 120 nM; in [8], 90 nM.
`O=C(O)Cc1nn(Cc2ccc(Br)cc2F)c(=O)c2ccccc12` [PONALRESTAT]: the inhibition in vivo at 25 mg/kg with Rattus norvegicus [20] came to 88%; in the experiment with Rattus norvegicus [16] it was 85%. The inhibition in vivo at 10 mg/kg with Rattus norvegicus [10] and in the experiment on Rattus norvegicus [14] was 81% throughout. Besides, the inhibition in vivo at 5 mg/kg in the experiment with Rattus norvegicus [11] worked out at 60%; in the experiment on Rattus norvegicus [15], 57%. The inhibition in vivo at 2.5 mg/kg with Rattus norvegicus [12] amounted to 0%; with Rattus norvegicus [13], 12%.
For the molecule `C[C@@H]1C[C@@](O)(CC(=O)O)c2cc(F)c(Cl)cc2O1` (stereo in doubt; 23), the values for the Inhibition in the experiment with Rattus norvegicus [1], in the experiment on Rattus norvegicus [2] and with Rattus norvegicus [19] were 72%, 55% and 76%, respectively. Further, the half-inhibitory concentration (IC50) in experiment [21] was determined as 49.3 nM; in [6], 12 nM; in experiment [8] it was 60 nM. Moreover, the Tissue levels in the experiment on Rattus norvegicus [3] was 14.2 µg/mL; with Rattus norvegicus [7], 1.85 µg/mL. The molecule also had an ED50 in the experiment on Rattus norvegicus [5] of 5.1 mg/kg.
`C[C@@H]1C[C@@](O)(CC(=O)O)c2cc(F)c(Cl)cc2O1` (stereo in doubt; 60) displayed an IC50 in [21] of 45.5 nM. Moreover, the figures for the inhibition in vivo at 2.5 mg/kg in the experiment listed under Rattus norvegicus [22] and in the experiment with Rattus norvegicus [12] were 39% and 19%, respectively. In addition, the results for the inhibition in vivo at 25 mg/kg in the experiment on Rattus norvegicus [20] and in the experiment on Rattus norvegicus [16] were 97% and 98%, respectively. Also, the results for the inhibition in vivo at 10 mg/kg with Rattus norvegicus [10] and in the experiment with Rattus norvegicus [14] were 69% and 88%, respectively. The inhibition in vivo at 5 mg/kg in the experiment listed under Rattus norvegicus [23] is 52%; in the experiment on Rattus norvegicus [15], 61%.
For `C[C@@H]1C[C@@](O)(CC(=O)O)c2ccccc2O1`, in the experiment on Rattus norvegicus [24], the Inhibition stood at 9%. The same molecule had an IC50 in [8] of 14800 nM.
Consider `CC1(C)C[C@@](O)(CC(=O)O)c2cc(F)ccc2O1`, for which the Inhibition in the experiment on Rattus norvegicus [17] is on record as 56%. This molecule yielded an ED50 with Rattus norvegicus [5] of 83.2 mg/kg. The molecule further returned an IC50 in experiment [8] of 3460 nM.
Take `O=C(O)C[C@]1(O)C[C@@H](c2ccccc2)Oc2ccc(F)cc21`: the Inhibition with Rattus norvegicus [24] amounted to 3%. In experiment [8], this molecule yielded an IC50 of 2670 nM.
Take `C[C@@H]1C[C@@](O)(CC(=O)O)c2cc(F)ccc2O1`: the Inhibition in the experiment with Rattus norvegicus [1] was 22%; in the experiment with Rattus norvegicus [2], 13%; in the experiment with Rattus norvegicus [17], 92%; in the experiment with Rattus norvegicus [24], 81%; with Rattus norvegicus [19] it was 56%. Further, the Tissue levels with Rattus norvegicus [3] was below 0.5 µg/mL. In the experiment on Rattus norvegicus [5], this molecule showed an ED50 of 23 mg/kg. The IC50 was 310 nM in [6] and 200 nM in experiment [8].
For the molecule `C[C@@H]1C[C@@](O)(CC(=O)O)c2cc(Cl)c(Cl)cc2O1`, the IC50 in experiment [21] worked out at 5620 nM.
For the molecule `C[C@@H]1C[C@@](O)(CC(=O)O)c2cc(F)c(F)cc2O1`, the Inhibition with Rattus norvegicus [1] is reported as 67%; in the experiment on Rattus norvegicus [2], -20%; in the experiment on Rattus norvegicus [4], 67%. The Tissue levels was 2.19 µg/mL in the experiment with Rattus norvegicus [3] and below 0.1 µg/mL in the experiment on Rattus norvegicus [7]. Moreover, in the experiment with Rattus norvegicus [5], the 50% effect level (ED50) was put at a dose of 5.94 mg/kg. Also, the IC50 in experiment [6] was 350 nM; in experiment [8], 250 nM.
As for `C[C@@H]1C[C@@](O)(CC(=O)O)c2cc(Cl)c(Br)cc2O1`, the results for the Inhibition in the experiment on Rattus norvegicus [1], in the experiment with Rattus norvegicus [2] and in the experiment on Rattus norvegicus [4] were 46%, 33% and 46%, respectively. Further, the Tissue levels with Rattus norvegicus [3] was determined as 12.7 µg/mL; with Rattus norvegicus [7], 3.11 µg/mL. The ED50 with Rattus norvegicus [5] turned out to be 11.3 mg/kg. The 50% inhibitory concentration (IC50) in [6] stood at 50 nM; in experiment [8], 70 nM.
